Reference: ChEMBL document CHEMBL4265871, “Novel alkylated azoles as potent antifungals” (Eur J Med Chem, 2017)
Values after ≈ are worked out from the molar mass of the structure shown.

Key:
[1] = Selectivity index, ratio of EC50 for toxicity in human A549 cells to MIC50 for antifungal activity against Candida glabrata ATCC 2001; type: cell-based; details: read-out: Selectivity Index
Summary of the method: (§1)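 Selectivity index is the EC50 against the mammalian line (A549 or BEAS-2B) divided by the MIC against the given fungal strain.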

Aspergillus nidulans = test: Antifungal activity against Aspergillus nidulans ATCC 38163 incubated for 48 hrs by CLSI M38-A2 protocol based method; type: functional; details: ATCC 38163, 48 h, read-out: MIC100
[2] = Selectivity index, ratio of EC50 for toxicity in human A549 cells to MIC50 for antifungal activity against Candida krusei ATCC 6258
Candida parapsilosis = test: Antifungal activity against Candida parapsilosis ATCC 22019 incubated for 48 hrs by modified CLSI M27-A3 protocol based method; type: functional; details: Lodderomyces parapsilosis, ATCC 22019, 48 h; read-out: MIC100
Summary of the method: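 For C. albicans ATCC 10231, C. krusei ATCC 6258 and C. parapsilosis ATCC 22019, MIC-0 was read, meaning complete growth inhibition. For azole controls, MIC-2 (50% growth inhibition) was reported instead. Caspofungin and voriconazole were tested here; other controls came from earlier work.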

[3] = Selectivity index, ratio of EC50 for toxicity in human BEAS2B cells to MIC100 for antifungal activity against Candida albicans ATCC 10231; type: cell-based; details: BEAS-2B cells, read-out: Selectivity Index; summary of the method: as §1
[4] = Toxicity in human BEAS2B cells assessed as reduction in cell viability incubated for 24 hrs by resazurin dye based assay; details: BEAS-2B cells
Summary of the method: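 Toxicity tested in the nucleated lines A549 and BEAS-2B to give EC50 values. Selectivity index is EC50 against the mammalian line divided by the MIC against a given fungal strain.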

[5] = Selectivity index, ratio of EC50 for toxicity in human BEAS2B cells to MIC50 for antifungal activity against ITC and FLC-susceptible Candida albicans ATCC MYA-2876; type: cell-based; details: BEAS-2B cells, read-out: Selectivity Index
Summary of the method: (§2)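 Ratio of the compound's EC50 against BEAS-2B cells to its MIC against the named C. albicans strain. […] For C. albicans strains other than ATCC 10231, trailing growth meant MIC-2 was taken, meaning 50% growth inhibition.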

[6] = Selectivity index, ratio of […] for toxicity in human BEAS2B cells to MIC50 for antifungal activity against Aspergillus nidulans ATCC 38163; type: cell-based; details: BEAS-2B cells, read-out: Selectivity Index
[7] = Selectivity index, ratio of […] for toxicity in human BEAS2B cells to MIC50 for antifungal activity against Aspergillus terreus ATCC MYA-3633; type: cell-based; details: BEAS-2B cells, read-out: Selectivity Index
[8] = Selectivity index, ratio of […] for toxicity in human A549 cells to MIC50 for antifungal activity against Aspergillus flavus ATCC MYA-3631; type: cell-based; details: read-out: Selectivity Index
Candida albicans [9] = test: Antifungal activity against ITC and FLC-resistant Candida albicans ATCC 1237 incubated for 48 hrs by modified CLSI M27-A3 protocol based method; type: functional; details: ATCC 1237, 48 h
Summary of the method: (§3)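 Because these Candida strains show trailing growth, MIC-2 was read, meaning 50% growth inhibition. Caspofungin and voriconazole were tested here; other controls came from earlier work.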

Candida albicans [10] = test: Antifungal activity against ITC and FLC-susceptible Candida albicans ATCC MYA-2310 incubated for 48 hrs by modified CLSI M27-A3 protocol based method; type: functional; details: ATCC MYA-2310, 48 h
[11] = Hemolytic activity in mouse erythrocytes assessed as hemolysis level at 125 ug/ml incubated for 1 hr at 37 degC; type: ADME, cell-based, Erythrocyte; details: read-out: Activity
Summary of the method: (§4)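 Mouse erythrocytes incubated 1 h at 37 °C with test agents over 1.95 to 125 µg/mL. Percent lysis is read for each concentration.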

[12] = Selectivity index, ratio of EC50 for toxicity in human A549 cells to MIC50 for antifungal activity against Candida albicans ATCC 64124; type: cell-based; details: read-out: Selectivity Index; summary of the method: as §1
[13] = Hemolytic activity in mouse erythrocytes assessed as hemolysis level at 7.8 ug/ml incubated for 1 hr at 37 degC; type: ADME, cell-based, Erythrocyte; details: read-out: Activity; summary of the method: as §4
Candida albicans [14] = test: Antifungal activity against ITC and FLC-resistant Candida albicans ATCC MYA-1003 incubated for 48 hrs by modified CLSI M27-A3 protocol based method; type: functional; details: ATCC MYA-1003, 48 h; summary of the method: as §3
[15] = Selectivity index, ratio of EC50 for toxicity in human A549 cells to MIC50 for antifungal activity against ITC and FLC-resistant Candida albicans ATCC MYA-90819; type: cell-based; details: read-out: Selectivity Index; summary of the method: as §1
[16] = Selectivity index, ratio of EC50 for toxicity in human A549 cells to MIC50 for antifungal activity against ITC and FLC-susceptible Candida albicans ATCC MYA-2310; type: cell-based; details: read-out: Selectivity Index; summary of the method: as §1
[17] = Hemolytic activity in mouse erythrocytes assessed as hemolysis level at 1.95 ug/ml incubated for 1 hr at 37 degC; type: ADME, cell-based, Erythrocyte; details: read-out: Activity; summary of the method: as §4
[18] = Selectivity index, ratio of EC50 for toxicity in human BEAS2B cells to MIC50 for antifungal activity against Candida albicans ATCC 64124; type: cell-based; details: BEAS-2B cells, read-out: Selectivity Index; summary of the method: as §1
[19] = Selectivity index, ratio of […] for toxicity in human A549 cells to MIC50 for antifungal activity against Aspergillus nidulans ATCC 38163; type: cell-based; details: read-out: Selectivity Index
in vitro = details: mouse, mouse erythrocytes
[20] = Hemolytic activity in mouse erythrocytes assessed as hemolysis level at 15.6 ug/ml incubated for 1 hr at 37 degC; type: ADME, cell-based, Erythrocyte; details: read-out: Activity; summary of the method: as §4
[21] = Selectivity index, ratio of EC50 for toxicity in human A549 cells to MIC50 for antifungal activity against ITC and FLC-resistant Candida albicans ATCC MYA-1003; type: cell-based; details: read-out: Selectivity Index; summary of the method: as §1
[22] = Selectivity index, ratio of EC50 for toxicity in human BEAS2B cells to MIC50 for antifungal activity against ITC and FLC-resistant Candida albicans ATCC MYA-90819; type: cell-based; details: BEAS-2B cells, read-out: Selectivity Index; summary of the method: as §2
Candida albicans [23] = test: Antifungal activity against ITC and FLC-susceptible Candida albicans ATCC MYA-2876 incubated for 48 hrs by modified CLSI M27-A3 protocol based method; type: functional; details: ATCC MYA-2876, 48 h; summary of the method: as §3
[24] = Selectivity index, ratio of EC50 for toxicity in human BEAS2B cells to MIC50 for antifungal activity against ITC and FLC-resistant Candida albicans ATCC 1237; type: cell-based; details: BEAS-2B cells, read-out: Selectivity Index; summary of the method: as §1
Nakaseomyces glabratus = test: Antifungal activity against Candida glabrata ATCC 2001 incubated for 48 hrs by modified CLSI M27-A3 protocol based method; type: functional; details: ATCC 2001, 48 h
Aspergillus flavus = test: Antifungal activity against Aspergillus flavus ATCC MYA-3631 incubated for 48 hrs by CLSI M38-A2 protocol based method; type: functional; details: ATCC MYA-3631, 48 h, read-out: MIC100
[25] = Selectivity index, ratio of EC50 for toxicity in human A549 cells to MIC50 for antifungal activity against ITC and FLC-resistant Candida albicans ATCC 1237; type: cell-based; details: read-out: Selectivity Index; summary of the method: as §1
[26] = Selectivity index, ratio of EC50 for toxicity in human A549 cells to MIC for antifungal activity against Candida parapsilosis ATCC 22019
[27] = Selectivity index, ratio of EC50 for toxicity in human BEAS2B cells to MIC for antifungal activity against Candida parapsilosis ATCC 22019; details: BEAS-2B cells

Row | Structure (SMILES) | selectivity ratio [1] | MIC (Aspergillus nidulans) [µM] | selectivity ratio [2] | MIC (Candida parapsilosis) [µM] | selectivity ratio [3] | EC50 at 24 h [4] [µg/mL] | selectivity ratio [5] | selectivity ratio [6] | selectivity ratio [7] | selectivity ratio [8] | MIC50 (Candida albicans [9]) [µM] | MIC50 (Candida albicans [10]) [µM] | selectivity ratio [12] | MIC50 (Candida albicans [14]) [µM] | selectivity ratio [15] | selectivity ratio [16] | selectivity ratio [18] | selectivity ratio [19] | selectivity ratio [21] | selectivity ratio [22] | also measured
1 | CCCCC(O)(Cn1cncn1)c1ccc(Cl)cc1Cl (configuration not stated) [HEXACONAZOLE] | 8 | 0.76 (≈ 0.239 µg/mL) | 522 | < 0.1 | 130 | > 31.3 | 16 | 130 | 32 | 8 | 24.8 (≈ 7.79 µg/mL) | 6.2 (≈ 1.95 µg/mL) | 8 | 3.1 (≈ 0.974 µg/mL) | 16 | 16 | 8 | 130 | 32 | 16 | hemolysis at 1 h, 125 ug/ml [11]: 100%; hemolysis at 1 h, 7.8 ug/ml [13]: 0%; hemolysis at 1 h, 1.95 ug/ml [17]: 0%; hemolysis at 1 h, 62.5 ug/ml (in vitro): 59%; hemolysis at 1 h, 15.6 ug/ml [20]: 0%; MIC50 (Candida albicans [23]): 6.2 µM (≈ 1.95 µg/mL); selectivity ratio [24]: 4; MIC50 (Nakaseomyces glabratus): 12.4 µM (≈ 3.9 µg/mL); MIC (Aspergillus flavus): 12.4 µM (≈ 3.9 µg/mL); selectivity ratio [25]: 4; selectivity ratio [26]: 1040; selectivity ratio [27]: 1040
2 | CCCCCC(O)(Cn1cncn1)c1ccccc1F (configuration not stated) | 38 | 1.7 (≈ 0.471 µg/mL) | 617 | 0.43 (≈ 0.119 µg/mL) | 8 | > 31.3 | 32 | 65 | 8 | 5 | 3.5 (≈ 0.971 µg/mL) | 3.5 (≈ 0.971 µg/mL) | 1 | 14.1 (≈ 3.91 µg/mL) | 77 | 38 | 1 | 77 | 9 | 65 | hemolysis at 1 h, 125 ug/ml [11]: 20.7%; hemolysis at 1 h, 7.8 ug/ml [13]: 0%; hemolysis at 1 h, 1.95 ug/ml [17]: 0%; hemolysis at 1 h, 62.5 ug/ml (in vitro): 0%; hemolysis at 1 h, 15.6 ug/ml [20]: 0%; MIC50 (Candida albicans [23]): 3.5 µM (≈ 0.971 µg/mL); selectivity ratio [24]: 32; MIC50 (Nakaseomyces glabratus): 3.5 µM (≈ 0.971 µg/mL); MIC (Aspergillus flavus): 28.1 µM (≈ 7.79 µg/mL); selectivity ratio [25]: 38; selectivity ratio [26]: 308; selectivity ratio [27]: 261
3 | CCCCCCC(O)(Cn1cncn1)c1ccc(F)cc1F (configuration not stated) | 9 | 1.6 (≈ 0.495 µg/mL) | 292 | < 0.1 | 16 | > 31.3 | 16 | 65 | 4 | 2 | 6.3 (≈ 1.95 µg/mL) | 12.6 (≈ 3.9 µg/mL) | 4 | 6.3 (≈ 1.95 µg/mL) | 18 | 9 | 4 | 73 | 18 | 16 | hemolysis at 1 h, 125 ug/ml [11]: 60.9%; hemolysis at 1 h, 7.8 ug/ml [13]: 0%; hemolysis at 1 h, 1.95 ug/ml [17]: 0%; hemolysis at 1 h, 62.5 ug/ml (in vitro): 26.3%; hemolysis at 1 h, 15.6 ug/ml [20]: 8.2%; MIC50 (Candida albicans [23]): 6.3 µM (≈ 1.95 µg/mL); selectivity ratio [24]: 16; MIC50 (Nakaseomyces glabratus): 12.6 µM (≈ 3.9 µg/mL); MIC (Aspergillus flavus): 50.4 µM (≈ 15.6 µg/mL); selectivity ratio [25]: 18; selectivity ratio [26]: 1170; selectivity ratio [27]: 1040
4 | CCCCCC(O)(Cn1cncn1)c1ccc(Cl)cc1 (configuration not stated) | 8 | 26.5 (≈ 7.79 µg/mL) | 261 | 0.2 (≈ 0.0588 µg/mL) | 16 | > 31.3 | 2 | 4 | 1 | 1 | 13.3 (≈ 3.91 µg/mL) | 53.1 (≈ 15.6 µg/mL) | 4 | 6.6 (≈ 1.94 µg/mL) | 16 | 2 | 4 | 4 | 16 | 16 | MIC50 (Candida albicans [23]): 53.1 µM (≈ 15.6 µg/mL); selectivity ratio [24]: 8; MIC50 (Nakaseomyces glabratus): 13.3 µM (≈ 3.91 µg/mL); MIC (Aspergillus flavus): > 106 µM; selectivity ratio [25]: 8; selectivity ratio [26]: 522; selectivity ratio [27]: 522
5 | CCCCCC(O)(Cn1cncn1)c1ccc(F)cc1 (configuration not stated) | 4 | 14.1 (≈ 3.91 µg/mL) | 32 | 1.7 (≈ 0.471 µg/mL) | 8 | 33 (≈ 119 µM) | 4 | 8 | 1 | 1 | 7 (≈ 1.94 µg/mL) | 14.1 (≈ 3.91 µg/mL) | 1 | > 113 | 32 | 8 | 1 | 8 | 1 | 34 | MIC50 (Candida albicans [23]): 28.1 µM (≈ 7.79 µg/mL); selectivity ratio [24]: 17; MIC50 (Nakaseomyces glabratus): 28.1 µM (≈ 7.79 µg/mL); MIC (Aspergillus flavus): > 113 µM; selectivity ratio [25]: 16; selectivity ratio [26]: 65; selectivity ratio [27]: 69
6 | CCCC(O)(Cn1cncn1)c1ccc(Cl)cc1Cl (configuration not stated) | 8 | 6.5 (≈ 1.95 µg/mL) | 522 | < 0.1 | 130 | > 31.3 | 16 | 16 | 8 | 2 | 26 (≈ 7.8 µg/mL) | 13 (≈ 3.9 µg/mL) | 8 | 3.2 (≈ 0.961 µg/mL) | 8 | 8 | 8 | 16 | 32 | 8 | MIC50 (Candida albicans [23]): 6.5 µM (≈ 1.95 µg/mL); selectivity ratio [24]: 4; MIC50 (Nakaseomyces glabratus): 13 µM (≈ 3.9 µg/mL); MIC (Aspergillus flavus): 52 µM (≈ 15.6 µg/mL); selectivity ratio [25]: 4; selectivity ratio [26]: 1040; selectivity ratio [27]: 1040
